Measurements pooled from the literature.
Compare with care: the assays were run in different laboratories.
Target: Aurora kinase B (AURKB, Homo sapiens, UniProt Q96GD4)

Cc1cnc(Nc2ccc(C(=O)N3CCC(N4CCCC4)CC3)cc2)nc1-c1cc2ccccc2s1
remaining binding (binding, competition with immobilised ligand; 1 µM): 6.8%

CNC(=O)Nc1ccc2c(c1)CC[C@@]21OC(=O)N(CC(=O)N(Cc2ccc(F)cc2)[C@@H](C)C(F)(F)F)C1=O
remaining binding (cell-free assay, competition with immobilised ligand; 1 µM): 86%

F[C@@H]1CCN(c2nccc(-c3cnn4ncccc34)n2)C1
remaining binding (binding; 1 µM): 100%

CCC(=O)N[C@H]1CC[C@@H](C(=O)N(C)c2ccc(-c3nc4ccccc4o3)cc2)C1
remaining binding (cell-free assay, competition with immobilised ligand; 1 µM): 83%

C[C@@H]1CN(c2ccc3ncc(-c4ccc5[nH]nc(C6CC6)c5c4)n3n2)C[C@H](C)O1
remaining binding (binding, competition with immobilised ligand; 50 nM): 100%

Nc1ncc2c(n1)-c1c([nH]c3ccc(C#CC4CC4)cc13)CCCC2
remaining binding (binding, competition with immobilised ligand; 1 µM): 43%

CN(C)c1nccc(-c2cnc3ncccn23)n1
remaining binding (binding; 1 µM): 76%

CC(=O)N1CCC(c2ccc(C(=O)NC3=NCCN3)cc2C(F)(F)F)CC1
remaining binding (cell-free assay, competition with immobilised ligand; 1 µM): 100%

O=C(NCCCN1CCOCC1)c1ccc(Nc2ncc(Cl)c(-c3ccc(Cl)s3)n2)cc1
remaining binding (binding, competition with immobilised ligand; 1 µM): 15%

FC(F)(F)Oc1cccc(-c2cnc3ccc(-c4ccncc4)nn23)c1
remaining binding (cell-free assay, competition with immobilised ligand; 5 µM): 73%

CC1=C(C#N)[C@@H](c2ccc3[nH]nc(C)c3c2)C(C#N)=C(c2ccc(Cl)cc2)N1
remaining binding (cell-free assay, competition with immobilised ligand; 1 µM): 82.9%

C=CC(=O)N1CCC(C(=O)NCC(=O)N2CCN(c3nc(-c4cnc(N)nc4C(F)F)nc(N4CCOCC4)n3)CC2)CC1
remaining binding (binding, competition with immobilised ligand; 1 µM): 56%

O=C(NCCCN1CCOCC1)c1ccc(Nc2nccc(-c3cc4ccccc4s3)n2)cc1
remaining binding (binding, competition with immobilised ligand; 1 µM): 48%

O=C1CCc2cc(Nc3cc(OC4CCOCC4)c([N+](=O)[O-])cc3Cl)ccc2N1
remaining binding (cell-free assay, competition with immobilised ligand; 1 µM): 86%

COc1cnc(Nc2cccc(S(N)(=O)=O)c2)nc1N1CCN(c2ccccc2)CC1
remaining binding (binding, competition with immobilised ligand; 1 µM): 89%

CN([C@@H]1CCc2c(CC(=O)O)c3cc(S(C)(=O)=O)ccc3n2C1)S(=O)(=O)c1ccc(F)cc1
remaining binding (cell-free assay, competition with immobilised ligand; 1 µM): 83%

N[C@@H]1CCN(c2nccc(-c3cnn4ncccc34)n2)C1
remaining binding (binding; 1 µM): 99%

CN([C@@H]1CCc2c(CC(=O)O)c3ccccc3n2C1)S(=O)(=O)c1ccc(F)cc1
remaining binding (cell-free assay, competition with immobilised ligand; 1 µM): 91%

CC(C)(C)c1ccc(-c2nc(CBr)nn2-c2cccc(O)c2)cc1
remaining binding (cell-free assay, competition with immobilised ligand; 10 µM): 69%

O=C(Nc1c[nH]nc1C(=O)NC1CCNCC1)c1cc(F)cc(F)c1
remaining binding (binding, competition with immobilised ligand; 1 µM): 78%

c1cncc(-c2cccc(Nc3nccc(NC4CCCCC4)n3)c2)c1
remaining binding (binding, competition with immobilised ligand; 10 µM): 23%

CN(c1nccc(-c2cnn3ncccc23)n1)C1CC1
remaining binding (binding; 1 µM): 100%

COc1ncc2cc3ccccc3nc2c1C#N
remaining binding (cell-free assay, competition with immobilised ligand; 5 µM): 94%
